Source: ChEMBL document CHEMBL2406970, “Synthesis and bioevaluation of a series of α-pyrone derivatives as potent activators of Nrf2/ARE pathway (part I)” (Eur J Med Chem, 2013)
Calls of active or inactive are those of the source. The calls are words filed in the database; no cut-off is given here.

Experiments:
[1] = target: T1, Keap1/Nrf2 (Homo sapiens) (UniProt Q16236+Q14145); experiment: Induction of Nrf2/Keap1 in human HCT116 cells assessed as induction of ARE activity at 20 uM after 12 hrs by luciferase reporter gene assay relative to control; type: cell-based; conditions: HCT-116
[2] = target: T1, Keap1/Nrf2 (Homo sapiens); experiment: Induction of Nrf2/Keap1 in human HepG2-ARE-C8 cells assessed as induction of ARE activity at 50 uM after 12 hrs by luciferase reporter gene assay relative to control
HCT-116 [3] = experiment: Cytotoxicity against human HCT116 cells by MTT assay; type: functional, cell-based
In short: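 HCT116 cells were cultured in McCoy's 5A with 10% FBS and exposed to a range of compound concentrations. MTT was added for 4 h, the solution removed and DMSO added. OD was read at 570 nm, and inhibition calculated as [1 − (OD_test − OD_blank)/(OD_control − OD_blank)] × 100%.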

[4] = target: T1, Keap1/Nrf2 (Homo sapiens); experiment: Induction of Nrf2/Keap1 in human HCT116 cells assessed as induction of ARE activity at 80 uM after 12 hrs by luciferase reporter gene assay relative to control; type: cell-based; conditions: HCT-116
HCT-116 [5] = experiment: Induction of HO-1 expression in human HCT116 cells at 20 uM up to 24 hrs by Western blot analysis in presence of MEK1/2 inhibitor PD98059; type: functional, cell-based
[6] = target: T2, Nuclear factor erythroid 2-related factor 2 (Homo sapiens) (UniProt Q16236); experiment: Activation of NRF2 in human HCT116 cells assessed as ERK1/2 phosphorylation at 20 uM after 30 mins to 1 hr by Western blot analysis; type: cell-based; conditions: HCT-116
T2 sequence (whole entry): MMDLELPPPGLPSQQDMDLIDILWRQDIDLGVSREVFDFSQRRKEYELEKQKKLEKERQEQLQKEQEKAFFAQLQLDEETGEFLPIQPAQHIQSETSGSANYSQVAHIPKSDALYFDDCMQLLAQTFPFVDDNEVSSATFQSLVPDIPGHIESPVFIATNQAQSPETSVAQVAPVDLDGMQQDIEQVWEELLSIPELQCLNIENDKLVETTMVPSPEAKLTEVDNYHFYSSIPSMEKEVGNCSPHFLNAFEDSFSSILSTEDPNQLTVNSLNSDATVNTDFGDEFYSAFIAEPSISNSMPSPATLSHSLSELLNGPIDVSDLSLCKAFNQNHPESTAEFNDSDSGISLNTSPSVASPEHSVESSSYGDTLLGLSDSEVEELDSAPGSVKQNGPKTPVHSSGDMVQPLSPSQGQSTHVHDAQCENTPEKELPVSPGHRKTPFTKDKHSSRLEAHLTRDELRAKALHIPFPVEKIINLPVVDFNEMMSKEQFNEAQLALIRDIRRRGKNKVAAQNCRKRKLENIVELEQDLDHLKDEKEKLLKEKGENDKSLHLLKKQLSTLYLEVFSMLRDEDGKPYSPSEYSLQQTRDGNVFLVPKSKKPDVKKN

[7] = target: T1, Keap1/Nrf2 (Homo sapiens); experiment: Induction of Nrf2/Keap1 in human HCT116 cells assessed as induction of ARE activity after 12 hrs by luciferase reporter gene assay; type: cell-based; conditions: HCT-116
[8] = target: T2, Nuclear factor erythroid 2-related factor 2 (Homo sapiens); experiment: Activation of NRF2 in human HCT116 cells assessed as expression of ERK1/2 at 20 uM up to 24 hrs by Western blot analysis; type: cell-based; conditions: HCT-116
HCT-116 [9] = experiment: Induction of Nrf2 expression in human HCT116 cells at 20 uM up to 24 hrs by Western blot analysis in presence of MEK1/2 inhibitor PD98059; type: functional, cell-based
HCT-116 [10] = experiment: Induction of nuclear translocation of Nrf2 in human HCT116 cells at 20 uM after 1 to 2 hrs by immunofluorescence staining in presence of MEK1/2 inhibitor PD98059
HCT-116 [11] = experiment: Induction of HO-1 expression in human HCT116 cells at 20 uM after 8 hrs by Western blot analysis; type: functional, cell-based
HCT-116 [12] = experiment: Induction of Nrf2 expression in human HCT116 cells at 20 uM after 2 hrs by Western blot analysis; type: functional, cell-based
HCT-116 [13] = experiment: Induction of nuclear translocation of Nrf2 in human HCT116 cells at 20 uM after 1 hr by Western blot analysis; type: functional, cell-based
HCT-116 [14] = experiment: Induction of NQO-1 expression in human HCT116 cells at 20 uM up to 24 hrs by Western blot analysis in presence of MEK1/2 inhibitor PD98059; type: functional, cell-based
[15] = target: T1, Keap1/Nrf2 (Homo sapiens); experiment: Induction of Nrf2/Keap1 in human HCT116 cells assessed as induction of ARE activity at 20 uM after 12 hrs by luciferase reporter gene assay in presence of MEK1/2 inhibitor PD98059; type: cell-based; conditions: HCT-116
HCT-116 [16] = experiment: Induction of NQO-1 expression in human HCT116 cells at 20 uM after 24 hrs by Western blot analysis; type: functional, cell-based
HCT-116 [17] = experiment: Induction of nuclear translocation of Nrf2 in human HCT116 cells at 20 uM after 24 hrs by Western blot analysis; type: functional, cell-based
[18] = target: T2, Nuclear factor erythroid 2-related factor 2 (Homo sapiens); experiment: Activation of NRF2 in human HCT116 cells assessed as ERK1/2 phosphorylation at 20 uM after 30 mins to 1 hr by Western blot analysis in presence of MEK1/2 inhibitor PD98059; type: cell-based; conditions: HCT-116

T1 sequence (Q14145 whole entry, looked up, one chain of several): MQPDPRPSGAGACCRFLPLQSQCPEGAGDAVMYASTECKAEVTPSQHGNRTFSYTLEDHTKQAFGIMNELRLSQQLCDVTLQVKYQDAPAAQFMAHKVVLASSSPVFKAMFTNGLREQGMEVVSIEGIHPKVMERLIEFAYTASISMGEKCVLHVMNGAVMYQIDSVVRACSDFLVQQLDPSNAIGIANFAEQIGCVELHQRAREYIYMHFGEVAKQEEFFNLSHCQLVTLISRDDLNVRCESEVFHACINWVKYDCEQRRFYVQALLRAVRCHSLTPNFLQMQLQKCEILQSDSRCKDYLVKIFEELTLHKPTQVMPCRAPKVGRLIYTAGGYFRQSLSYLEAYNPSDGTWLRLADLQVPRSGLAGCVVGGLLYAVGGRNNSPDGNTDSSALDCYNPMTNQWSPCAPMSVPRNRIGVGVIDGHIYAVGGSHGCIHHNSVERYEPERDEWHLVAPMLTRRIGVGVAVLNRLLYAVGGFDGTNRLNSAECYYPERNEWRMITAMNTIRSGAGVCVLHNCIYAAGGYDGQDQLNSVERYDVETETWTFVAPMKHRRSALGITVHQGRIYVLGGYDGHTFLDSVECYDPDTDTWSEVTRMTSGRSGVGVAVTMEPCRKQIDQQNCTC

| Structure (SMILES) | fold change (FC) [1] | fold change (FC) [2] | IC50 (HCT-116 [3]) | also measured |
| --- | --- | --- | --- | --- |
| Cc1cc(O)c(C(=O)/C=C/c2ccc(Cl)c(Cl)c2)c(=O)o1 | 8 | 1.2 | > 100 µM |  |
| Cc1cc(O)c(C(=O)/C=C/c2ccc(N(C)C)cc2)c(=O)o1 | 4.55 | 8.09 | > 100 µM |  |
| Cc1cc(O)c(C(=O)/C=C/c2ccc3ccccc3c2)c(=O)o1 | 1.37 | 2.17 | > 100 µM |  |
| CCOc1ccc(/C=C/C(=O)c2c(O)cc(C)oc2=O)cc1 | 4.66 | 5.5 | > 100 µM |  |
| Cc1cc(O)c(C(=O)/C=C/c2ccc(F)cc2F)c(=O)o1 | 6.93 | 6.98 | 80.3 µM |  |
| Cc1cc(O)c(C(=O)/C=C/c2ccccc2Cl)c(=O)o1 | 5.08 | 0.95 | > 100 µM |  |
| COc1ccc(/C=C/C(=O)c2c(O)cc(C)oc2=O)cc1 | 6.48 | 7.37 | > 100 µM |  |
| COc1ccc(/C=C/C(=O)c2c(O)cc(C)oc2=O)c(OC)c1 | 8.21 | 6.81 | > 100 µM |  |
| Cc1cc(O)c(C(=O)/C=C/c2ccccc2[N+](=O)[O-])c(=O)o1 | 2.74 | 0.65 | > 100 µM |  |
| Cc1cc(O)c(C(=O)/C=C/c2ccc([N+](=O)[O-])cc2)c(=O)o1 | 4.77 | 2.48 | 65 µM |  |
| Cc1cc(O)c(C(=O)/C=C/c2ccccc2)c(=O)o1 | 4.21 | 6.84 | > 100 µM |  |
| Cc1cc(O)c(C(=O)/C=C/c2ccc(C#N)cc2)c(=O)o1 | 3.68 | 2.07 | 66 µM |  |
| Cc1cc(O)c(C(=O)/C=C/c2cccs2)c(=O)o1 | 4.53 | 5.96 | > 100 µM |  |
| Cc1cc(O)c(C(=O)/C=C/c2ccc(Cl)cc2)c(=O)o1 | 6.97 | 6.28 | 87.4 µM |  |
| COc1ccccc1/C=C/C(=O)c1c(O)cc(C)oc1=O | 5.86 | 2.08 | > 100 µM |  |
| CC(C)(C)c1cc(O)ccc1O [E319] |  |  | > 100 µM | fold change (FC) [4]: 5.08 |
| Cc1cc(O)c(C(=O)/C=C/c2ccc(Cl)cc2Cl)c(=O)o1 | 5.49 | 3.27 | 88.7 µM |  |
| Cc1cc(O)c(C(=O)/C=C/c2ccco2)c(=O)o1 | 3.8 | 5.48 | > 100 µM |  |
| Cc1cc(O)c(C(=O)/C=C/c2ccccc2F)c(=O)o1 | 7.08 | 3.04 | > 100 µM | Activity (HCT-116 [5]): inactive; Activity [6]: Active; Activity [7]: Dose-dependent effect; Activity [8]: inactive; Activity (HCT-116 [9]): inactive; Activity (HCT-116 [10]): inactive; Activity (HCT-116 [11]): Active; Activity (HCT-116 [12]): Active; Activity (HCT-116 [13]): Active; Activity (HCT-116 [14]): inactive; Activity [15]: inactive; Activity (HCT-116 [16]): Active; Activity (HCT-116 [17]): inactive; Activity [18]: inactive |
| Cc1cc(O)c(C(=O)/C=C/c2ccc[nH]2)c(=O)o1 | 1.66 | 3.58 | > 100 µM |  |
| Cc1cc(O)c(C(=O)/C=C/c2ccccc2C(F)(F)F)c(=O)o1 | 4.27 | 2.55 | > 100 µM |  |
| Cc1cc(O)c(C(=O)/C=C/c2ccc(F)c(F)c2)c(=O)o1 | 9.65 | 3.68 | 74.9 µM |  |
| COc1cc(/C=C/C(=O)c2c(O)cc(C)oc2=O)cc(OC)c1OC | 8.58 | 5.25 | > 100 µM |  |
| Cc1cc(O)c(C(=O)/C=C/c2ccc(-c3ccccc3)cc2)c(=O)o1 | 5.67 | 3.6 | > 100 µM |  |
| Cc1cc(O)c(C(=O)/C=C/c2cccc(F)c2)c(=O)o1 | 7.04 | 3.46 | 81.2 µM |  |
| Cc1cc(O)c(C(=O)/C=C/c2ccc(F)cc2)c(=O)o1 | 6.33 | 5.79 | > 100 µM |  |
| Cc1cc(O)c(C(=O)/C=C/c2cccc(Cl)c2)c(=O)o1 | 6.46 | 4.51 | 66.3 µM |  |
